Measured values from article PMC2211770 (The Journal of Experimental Medicine, 2004).
Residues, ends and D or L forms follow the SMILES beside them. *: point of attachment. Cbz = O=C(OCc1ccccc1)*; CH2F = FC*

Tests used:
[1] = target: T1, Recombinant human caspase-5 (Homo sapiens, UniProt P51878); assay: M867 potency against recombinant human caspase-5; type: biochemical
T1 sequence (P51878 137-327 limits assumed): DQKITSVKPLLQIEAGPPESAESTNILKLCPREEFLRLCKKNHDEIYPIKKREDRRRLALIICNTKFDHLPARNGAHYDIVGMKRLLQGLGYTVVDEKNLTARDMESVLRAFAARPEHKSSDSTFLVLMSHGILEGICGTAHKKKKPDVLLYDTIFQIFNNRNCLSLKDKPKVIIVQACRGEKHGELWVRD
T1 sequence (P51878 347-434 limits assumed): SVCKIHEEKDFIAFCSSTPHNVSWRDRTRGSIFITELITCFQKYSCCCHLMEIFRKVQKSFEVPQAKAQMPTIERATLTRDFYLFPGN

[2] = target: T2, Recombinant human caspase-6 (Homo sapiens, UniProt P55212); assay: M867 potency against recombinant human caspase-6; type: biochemical
T2 sequence (P55212 24-179 limits assumed): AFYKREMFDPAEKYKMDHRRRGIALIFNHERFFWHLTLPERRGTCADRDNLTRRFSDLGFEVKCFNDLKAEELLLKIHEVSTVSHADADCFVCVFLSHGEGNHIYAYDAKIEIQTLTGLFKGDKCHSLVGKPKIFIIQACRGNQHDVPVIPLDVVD
T2 sequence (P55212 194-293 limits assumed): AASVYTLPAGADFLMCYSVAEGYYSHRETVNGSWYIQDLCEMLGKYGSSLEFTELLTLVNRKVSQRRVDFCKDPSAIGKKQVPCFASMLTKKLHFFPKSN

[3] = test system: DNA fragmentation in thymocytes; assay: DNA fragmentation; type: in vivo, rat; conditions: for Percentage of subdiploid cells (±SE): thymus 24 h
Procedure, shortened: (§1)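 CLP then followed: the ligated cecum was pierced through and through with a 20-gauge cannula and a silk thread was left in place for leakage. Shams had the cecum exteriorized only. Rats got 1 c.c. saline s.c., then a 2 ml/kg i.v. bolus of vehicle or test compound and 2 ml/h/kg infusion for 24 h. In the titration, doses were 0–10 mg/kg/h with one rat per dose. Thymus taken 24 h post-surgery.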

[4] = target: T3, Recombinant human caspase-1 (Homo sapiens, UniProt P29466); assay: M867 potency against recombinant human caspase-1; type: biochemical
T3 sequence (P29466 120-297 limits assumed): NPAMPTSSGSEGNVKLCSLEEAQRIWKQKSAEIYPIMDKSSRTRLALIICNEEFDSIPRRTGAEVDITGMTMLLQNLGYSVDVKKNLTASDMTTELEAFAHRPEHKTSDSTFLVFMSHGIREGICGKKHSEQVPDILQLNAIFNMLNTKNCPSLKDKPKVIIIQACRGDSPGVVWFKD
T3 sequence (P29466 317-404 limits assumed): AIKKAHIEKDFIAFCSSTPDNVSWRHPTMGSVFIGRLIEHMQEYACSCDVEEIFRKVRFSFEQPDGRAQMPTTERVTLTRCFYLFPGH

[5] = target: T4, Recombinant human caspase-10 (Homo sapiens, UniProt Q92851); assay: M867 potency against recombinant human caspase-10; type: biochemical
T4 sequence (Q92851 220-415 limits assumed): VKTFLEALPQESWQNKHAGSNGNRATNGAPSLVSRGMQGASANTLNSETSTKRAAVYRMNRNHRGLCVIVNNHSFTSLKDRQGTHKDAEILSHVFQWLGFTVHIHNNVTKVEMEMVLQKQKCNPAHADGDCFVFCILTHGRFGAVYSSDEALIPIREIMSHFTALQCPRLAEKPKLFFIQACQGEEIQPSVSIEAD
T4 sequence (Q92851 416-521 limits assumed): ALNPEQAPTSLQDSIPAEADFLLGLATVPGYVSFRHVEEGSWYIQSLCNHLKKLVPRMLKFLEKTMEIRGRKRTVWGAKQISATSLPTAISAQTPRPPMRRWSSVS

[6] = Drug levels in plasma, blood and spleen of rats under continuous i.v. infusion; type: in vivo; conditions: rat, intravenous, 2 mg/kg/h
Procedure, shortened: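 Test compound was given to rats by continuous i.v. infusion after a 2 ml/kg bolus, delivered at 2 ml/h/kg for 24 h. Dose rates were 2 mg/kg/h for plasma and spleen levels, and 0.5 or 1.5 mg/kg/h for blood levels.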

[7] = test system: basal apoptotic parameters; assay: Basal apoptotic parameters in sham-operated animals; type: in vivo, rat; conditions: sham-operated animals (unpublished data)
[8] = target: T5, Recombinant human caspase-7 (Homo sapiens, UniProt P55210); assay: M867 potency against recombinant human caspase-7; type: biochemical
T5 sequence (P55210 24-198 limits assumed): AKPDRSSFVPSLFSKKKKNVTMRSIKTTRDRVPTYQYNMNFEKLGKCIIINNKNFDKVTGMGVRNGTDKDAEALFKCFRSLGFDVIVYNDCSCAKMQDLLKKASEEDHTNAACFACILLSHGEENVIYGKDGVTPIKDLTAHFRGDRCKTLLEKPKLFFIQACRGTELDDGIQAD
T5 sequence (P55210 207-303 limits assumed): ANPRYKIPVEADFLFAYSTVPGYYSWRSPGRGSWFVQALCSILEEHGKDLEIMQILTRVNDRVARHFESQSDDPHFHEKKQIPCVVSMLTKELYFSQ

[9] = test system: αII-spectrin cleavage in thymocytes; assay: αII-spectrin cleavage in the thymus of CLP-induced septic rats; type: in vivo, rat; conditions: for Spectrin cleavage OD (±SE): thymus 24 h
Procedure, shortened: as §1

[10] = target: T6, Recombinant human caspase-2 (Homo sapiens, UniProt P42575); assay: M867 potency against recombinant human caspase-2; type: biochemical
T6 sequence (P42575 170-325 limits assumed): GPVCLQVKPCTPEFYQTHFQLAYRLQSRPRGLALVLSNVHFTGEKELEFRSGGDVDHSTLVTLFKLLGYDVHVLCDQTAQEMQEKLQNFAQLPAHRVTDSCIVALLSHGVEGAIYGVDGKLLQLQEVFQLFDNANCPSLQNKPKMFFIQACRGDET
T6 sequence (P42575 348-452 limits assumed): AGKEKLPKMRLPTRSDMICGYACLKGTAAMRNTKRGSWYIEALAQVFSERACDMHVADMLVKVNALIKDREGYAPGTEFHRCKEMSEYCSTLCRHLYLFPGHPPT

[11] = test system: DNA fragmentation in cultured primary rat thymocytes; assay: DNA fragmentation; type: cell-based
Procedure, shortened: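 Thymocytes were cultured for 24 h at 10 × 10^6 cells/ml in CytoSF4 plus l-glutamine and antibiotics, with test compound at a range of concentrations. Cells fixed 30 min on ice in 70% EtOH and stained in PBS/0.1% Triton X-100/RNase A/25 μg/ml PI. Subdiploid DNA by flow cytometry, 20,000 events, duplicate samples, debris gated out on forward scatter. IC50 by 4-parameter fit.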

[12] = target: Recombinant human caspase-8 (Homo sapiens, UniProt Q14790); assay: M867 potency against recombinant human caspase-8; type: biochemical
[13] = target: T7, Recombinant human caspase-3 (Homo sapiens, UniProt P42574); assay: M867 potency against recombinant human caspase-3; type: biochemical
T7 sequence (P42574 29-175 limits assumed): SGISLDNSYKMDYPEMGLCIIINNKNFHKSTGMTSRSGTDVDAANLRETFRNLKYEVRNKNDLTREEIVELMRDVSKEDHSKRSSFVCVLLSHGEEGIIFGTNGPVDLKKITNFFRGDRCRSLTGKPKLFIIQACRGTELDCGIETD
T7 sequence (P42574 176-277 limits assumed): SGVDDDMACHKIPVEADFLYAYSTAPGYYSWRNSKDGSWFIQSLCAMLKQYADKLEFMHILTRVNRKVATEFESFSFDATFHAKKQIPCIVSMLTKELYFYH

[14] = target: T8, Recombinant human caspase-4 (Homo sapiens, UniProt P49662); assay: M867 potency against recombinant human caspase-4; type: biochemical
T8 sequence (P49662 81-270 limits assumed): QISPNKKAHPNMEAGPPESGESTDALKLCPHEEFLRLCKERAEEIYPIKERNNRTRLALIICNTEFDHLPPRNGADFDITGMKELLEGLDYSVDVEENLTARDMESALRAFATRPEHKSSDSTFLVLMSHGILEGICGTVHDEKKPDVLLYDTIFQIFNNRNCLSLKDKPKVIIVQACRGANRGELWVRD
T8 sequence (P49662 290-377 limits assumed): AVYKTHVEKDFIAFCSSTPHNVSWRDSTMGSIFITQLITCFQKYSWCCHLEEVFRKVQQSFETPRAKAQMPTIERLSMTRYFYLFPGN

[15] = test system: caspase-3 processing; assay: Caspase-3 Western blotting on thymus extracts of CLP rats dosed with M867; type: in vivo, rat; conditions: all M867 doses
Procedure, shortened: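 Female Sprague-Dawley rats (250–300 g) had CLP via a 20-gauge through-and-through cecal puncture with a silk wick. Test compound was given as an i.v. femoral catheter bolus (2 ml/kg) then infused at 0–10 mg/kg/h for 24 h (vehicle n = 6; n = 1 per dose). Thymus lysates (40 μg, heat-denatured) were run on 10–20% SDS-PAGE and probed with rabbit anti-caspase-3 (1:2,000) and HRP anti-rabbit, with chemiluminescent detection.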

[16] = test system: αII-spectrin cleavage in cultured primary rat thymocytes; assay: αII-spectrin cleavage in cultured primary rat thymocytes; type: cell-based; conditions: read-out: IC50 spectrin, average of two to four experiments (single for zVAD-fmk and M808)
Procedure, shortened: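 Rat thymocytes, isolated by tissue grinding in cold PBS/glucose/glutamine/1% FBS and filtered, were kept 24 h at 10 × 10^6 cells/ml in CytoSF4 with l-glutamine and antibiotics over a test compound concentration series. The read-out is the caspase-3-generated p120 αII-spectrin neoepitope. IC50 from a 4-parameter curve fit.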

[17] = crude extrapolation, septic rats (Fig. 4)
[18] = septic rats, continuous i.v. infusion

Recombinant human caspase-8, sequence (Q14790 217-374 limits assumed): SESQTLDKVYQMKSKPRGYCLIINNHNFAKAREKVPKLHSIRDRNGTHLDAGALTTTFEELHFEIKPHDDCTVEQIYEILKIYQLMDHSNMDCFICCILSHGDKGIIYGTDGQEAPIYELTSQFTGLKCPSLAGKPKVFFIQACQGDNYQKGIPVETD
Recombinant human caspase-8, sequence (Q14790 385-479 limits assumed): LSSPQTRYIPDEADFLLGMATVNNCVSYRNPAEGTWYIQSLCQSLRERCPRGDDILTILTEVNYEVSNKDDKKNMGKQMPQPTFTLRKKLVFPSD

SMILES: CCCCCN(C)CC(=O)[C@H](CC(=O)O)NC(=O)[C@H](CC)n1cc(C(C)(C)C)nc(NCc2nonc2C)c1=O [M867, (3S)-3-({(2S)-2-[5-tert-butyl-3-{[(4-methyl-1,2,5-oxadiazol-3-yl)methyl]amino}-2-oxopyrazin-1(2H)-yl]butanoyl}amino)-5-[methyl(pentyl)amino]-4-oxopentanoic acid]
- Ki [1]: 805 nM
- Ki [2]: 3440 nM
- reduction of DNA fragmentation in thymocytes ([3]; CLP rats, i.v. infusion over 24 h after CLP, first experiment (Fig. 2 D, n = 10)): 57%
- Percentage of subdiploid cells (±SE) ([3]; CLP rats, first experiment (n = 10; vehicle 25.12, sham 1.23)): 11.61 ± 2.95%
- Percentage of subdiploid cells (±SE) ([3]; CLP rats, second experiment (n = 4-5; vehicle 33.49, sham 0.37)): 13.25 ± 4.70%
- in vivo IC50 DNA fragmentation [3, 17]: 2 mg/kg/h
- drug levels needed to inhibit DNA cleavage compared with αII-spectrin cleavage ([3]; experimental peritonitis, rats): fourfold
- doses fully inhibiting DNA fragmentation [3, 18]: above 5 mg/kg/h
- effect on DNA fragmentation in dose titration ([3]; septic rats, doses up to 10 mg/kg/h): almost abrogated
- Ki [4]: 107 nM
- Ki [5]: 29500 nM
- concentration at 24 h ([6]; plasma): 650 ± 180 nM
- concentration at 24 h ([6]; spleen): 370 ± 100 nM
- effect on basal apoptotic parameters [7]: no effect
- Ki [8]: 8.9 nM
- reduction of αII-spectrin cleavage in thymocytes ([9]; CLP rats, i.v. infusion over 24 h after CLP, first experiment (Fig. 2 C, n = 10)): 88%
- Spectrin cleavage OD (±SE) ([9]; CLP rats, first experiment (n = 10; vehicle 0.97, sham 0.21)): 0.30 ± 0.01 OD
- Spectrin cleavage OD (±SE) ([9]; CLP rats, second experiment (n = 4-5; vehicle 0.58, sham 0.12)): 0.18 ± 0.01 OD
- in vivo IC50 αII-spectrin cleavage [9, 17]: 0.5 mg/kg/h
- inhibition of αII-spectrin cleavage ([9]; septic rats, 2 mg/kg/h): almost complete inhibition
- doses achieving abolition of αII-spectrin cleavage [9, 18]: below 2 mg/kg/h
- Ki [10]: > 100000 nM
- effect on DNA fragmentation ([11]; 0.1 μM, cultured thymocytes): without affecting
- Ki [12]: 4030 nM
- Ki [13]: 1.4 nM
- Ki [14]: 495 nM
- caspase-3 processing [15]: processed equally well

SMILES: COC(=O)C[C@H](NC(=O)[C@H](C)NC(=O)[C@@H](NC(=O)OCc1ccccc1)C(C)C)C(=O)CF [zVAD-fmk, zVAD-fluoromethyl ketone, reference compound] (Cbz-Val-Ala-Asp(OMe)-CH2F)
- IC50 [16]: 600 nM
- IC50 ([11]; read-out: IC50 subdiploid, cultured rat thymocytes, average of two to four experiments (single for zVAD-fmk and M808)): 25000 nM
